Experimental data taken from ChEMBL document CHEMBL3244248, “Substituted 3-amino-1,1-diaryl-2-propanols as potential antidepressant agents” (J Med Chem, 1979).
The source made the active and inactive calls. The rule behind the calls is not given here.

Columns and labels:
Mus musculus [1] = assay: Antidepressant activity against reserpine-induced hypothermia CFLP mouse model assessed as change in esophageal temperature at 100 mg/kg, po treated before 2 to 24 hrs of reserpine challenge; format: functional, organism-based; parameters: dose 100 mg/kg
In short: (§1)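 Male CFLP mice (18–23 g), two groups of five, received oral compound or vehicle 24, 18 and 2 h before iv reserpine base (1 mg/kg). Esophageal temperature was read before reserpine and at 2, 4 and 6 h. Test-minus-control mean differences at the three times were summed and corrected for the 0 h difference, giving Δ6 (°C).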

Mus musculus [2] = assay: Antidepressant activity against reserpine-induced hypothermia CFLP mouse model assessed as change in esophageal temperature at 3 mg/kg, po treated before 2 to 24 hrs of reserpine challenge; format: functional, organism-based; parameters: dose 3 mg/kg; in short: as §1
Mus musculus [3] = assay: Antidepressant activity against reserpine-induced hypothermia CFLP mouse model assessed as change in esophageal temperature at 10 mg/kg, po treated before 2 to 24 hrs of reserpine challenge; format: functional, organism-based; parameters: dose 10 mg/kg; in short: as §1
[4] = Anticholinergic effect in sc dosed CFLP mouse assessed as inhibition of pilocarpine-induced salivation; format: organism-based; conditions: in vivo
In short: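 Male CFLP mice (18–23 g), groups of eight. Vehicle or drug was given sc 20 min before urethane anaesthesia (1.8 g/kg sc), and pilocarpine (2 mg/kg sc) followed 10 min later. Salivation areas on chromatography paper were measured by planimeter every 5 min for 35 min. Percentage change from control was regressed against log dose to give an ED50 with fiducial limits.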

Ileum = assay: Anticholinergic effect in guinea pig ileum assessed as inhibition of acetylcholine-induced contraction; format: tissue-based; conditions: Cavia porcellus, read-out: pA2 (converted)
In short: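 Guinea pig ileum contracted by acetylcholine. ED50 values were generated from a dose–response fit, p = D^E/(D^E + K^E), and converted to pA2. pA2 is the negative log10 of the molar antagonist concentration that reduces the effect of two equal acetylcholine doses to that of a single dose.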

Mus musculus [5] = assay: Antidepressant activity against reserpine-induced hypothermia CFLP mouse model assessed as change in esophageal temperature at 5 mg/kg, po treated before 2 to 24 hrs of reserpine challenge; format: functional, organism-based; parameters: dose 5 mg/kg; in short: as §1
Mus musculus [6] = organism: Mus musculus; assay: Anticholinergic effect in CFLP mouse assessed as mydriasis; conditions: in vivo
Mus musculus [7] = assay: Antidepressant activity against reserpine-induced hypothermia CFLP mouse model assessed as change in esophageal temperature at 30 mg/kg, po treated before 2 to 24 hrs of reserpine challenge; format: functional, organism-based; parameters: dose 30 mg/kg; in short: as §1
Mus musculus [8] = assay: Antidepressant activity against reserpine-induced hypothermia CFLP mouse model assessed as change in esophageal temperature < 5 degC at 30 mg/kg, po treated before 2 to 24 hrs of reserpine challenge
Mus musculus [9] = assay: Antidepressant activity against reserpine-induced hypothermia CFLP mouse model assessed as change in esophageal temperature < 5 degC at 100 mg/kg, po treated before 2 to 24 hrs of reserpine challenge; format: functional, organism-based; parameters: dose 100 mg/kg; in short: as §1
Mus musculus [10] = assay: Antidepressant activity against reserpine-induced hypothermia CFLP mouse model assessed as change in esophageal temperature at 6 mg/kg, po treated before 2 to 24 hrs of reserpine challenge; format: functional, organism-based; parameters: dose 6 mg/kg; in short: as §1
Mus musculus [11] = assay: Antidepressant activity against reserpine-induced hypothermia CFLP mouse model assessed as change in esophageal temperature at 20 mg/kg, po treated before 2 to 24 hrs of reserpine challenge; format: functional, organism-based; parameters: dose 20 mg/kg; in short: as §1
Mus musculus [12] = assay: Antidepressant activity against reserpine-induced hypothermia CFLP mouse model assessed as change in esophageal temperature at 1 mg/kg, po treated before 2 to 24 hrs of reserpine challenge; format: functional, organism-based; parameters: dose 1 mg/kg; in short: as §1
[13] = Inhibition of radiolabeled noradrenaline uptake in whole rat brain synaptosome; format: functional, tissue-based
[14] = Inhibition of radiolabeled 5-hydroxytryptamine uptake in whole rat brain synaptosome; format: functional, tissue-based
[15] = Inhibition of radiolabeled dopamine uptake in whole rat brain synaptosome; format: functional, tissue-based
Brain = assay: In vivo inhibition of hydroxytryptamine-induced depletion of rat brain noradrenaline; format: functional
Rattus norvegicus = assay: Toxicity in substantia nigra lesioned rat assessed as turning behaviour up to 50 mg/kg, po; format: organism-based; parameters: dose 50 mg/kg, route oral; conditions: in vivo
In short: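 Rats with a unilateral substantia nigra lesion, dosed orally at up to 50 mg/kg, and observed for turning.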

Mus musculus [16] = assay: Toxicity in mouse assessed as CNS stimulation up to 8 mg/kg, po; format: organism-based, Central nervous system; parameters: dose 8 mg/kg, route oral; conditions: in vivo
Mus musculus [17] = assay: Antidepressant activity against reserpine-induced hypothermia CFLP mouse model assessed as change in esophageal temperature at 60 mg/kg, po treated before 2 to 24 hrs of reserpine challenge; format: functional, organism-based; parameters: dose 60 mg/kg; in short: as §1
Mus musculus [18] = assay: Antidepressant activity against reserpine-induced hypothermia CFLP mouse model assessed as change in esophageal temperature at 16 mg/kg, po treated before 2 to 24 hrs of reserpine challenge; format: functional, organism-based; parameters: dose 16 mg/kg; in short: as §1
Mus musculus [19] = assay: Antidepressant activity against reserpine-induced hypothermia CFLP mouse model assessed as change in esophageal temperature at 4 mg/kg, po treated before 2 to 24 hrs of reserpine challenge; format: functional, organism-based; parameters: dose 4 mg/kg; in short: as §1

`OC(CN1CCOCC1)C(c1ccccc1)c1ccccc1` (stereo unspecified) gave a deltaT (Mus musculus [1]) of 11 °C.
For `CN(C)CC(O)C(c1ccccc1)c1cc(Cl)cc(Cl)c1` (stereo unspecified), the deltaT (Mus musculus [2]) was 6.2 °C.
`CCN(CC)CC(O)C(c1ccccc1)c1ccccc1` (stereo unspecified) showed a deltaT (Mus musculus [3]) of 5 °C.
`CN(C)CC(O)C(c1ccccc1)c1ccc(F)cc1` (stereo unspecified) showed an ED50 [4] greater than 100 mg/kg, a Kb (Ileum) of 15.8 µM and a deltaT (Mus musculus [5]) of 5.8 °C. The ED50 (Mus musculus [6]) was 26 mg/kg.
In the case of `CN(C)CC(O)C(O)(c1ccccc1)c1ccccc1` (stereo unspecified), the deltaT (Mus musculus [7]) is reported as 5.5 °C.
With `Br.CN(C)C[C@H](O)C(c1ccccc1)c1ccccc1` the ED50 [4] was 63 mg/kg, the Kb (Ileum) was 3.16 µM and the ED50 (Mus musculus [6]) was 26 mg/kg.
`CNCC(O)C(c1ccccc1)c1ccc(Cl)cc1` (stereo unspecified) gave a deltaT (Mus musculus [3]) of 8.8 °C.
In the case of `CNCC(O)C(c1ccccc1)c1ccc(C)cc1` (stereo unspecified), the deltaT (Mus musculus [1]) is reported as 5.4 °C and the Activity (Mus musculus [8]) is reported as “inactive”.
In the case of `CNCC(C)(O)C(c1ccccc1)c1ccccc1` (stereo unspecified), the deltaT (Mus musculus [7]) is reported as 8.9 °C.
With `CN(C)CC(O)(c1ccccc1)C(c1ccccc1)c1ccccc1` (stereo unspecified) the Activity (Mus musculus [8]) was “inactive”.
With `CN(C)CC(O)C(c1ccccc1)c1cccc(Br)c1.Cl` (stereo unspecified) the Activity (Mus musculus [2]) was “inactive”, the ED50 [4] was greater than 100 mg/kg and the Kb (Ileum) was 7.94 µM. For the same compound, the deltaT (Mus musculus [5]) was 12.4 °C and the ED50 (Mus musculus [6]) was 49 mg/kg.
`CNCC(O)C(c1ccccc1)c1ccccc1Cl` (stereo unspecified) showed a deltaT (Mus musculus [5]) of 8.6 °C.
In the case of `CN(C)CC(O)C(c1ccccc1)C1CCCCC1` (stereo in doubt; 39a), the Activity (Mus musculus [9]) is reported as “inactive”.
`Cc1ccccc1C(c1ccccc1)C(O)CN(C)C` (stereo unspecified) gave a deltaT (Mus musculus [3]) of 10.4 °C.
With `CN(C)CC(O)C(c1ccccc1)c1ccc(Cl)c(Cl)c1` (stereo unspecified) the deltaT (Mus musculus [3]) was 7.2 °C.
With `CNCC(O)C(c1ccccc1)c1ccccc1.Cl` (stereo unspecified) the ED50 [4] was 40 mg/kg, the Kb (Ileum) was 10 µM and the deltaT (Mus musculus [10]) was 6.1 °C. The ED50 (Mus musculus [6]) was 144 mg/kg.
With `CN(C)CC(O)C(c1ccccc1)C1CCCCC1` (stereo in doubt; 39b) the Activity (Mus musculus [9]) was “inactive”.
For `NCC(O)C(c1ccccc1)c1ccccc1` (stereo unspecified), the Activity (Mus musculus [9]) was “inactive”.
With `CN(C)CC(O)C(c1ccccc1)c1cccc(C(F)(F)F)c1.Cl` (stereo unspecified) the Kb (Ileum) was 1.58 µM, the deltaT (Mus musculus [5]) was 9 °C and the ED50 (Mus musculus [6]) was 26 mg/kg.
In the case of `Br.CN(C)C[C@@H](O)C(c1ccccc1)c1ccccc1`, the ED50 [4] is reported as 51 mg/kg, the Kb (Ileum) is reported as 7.94 µM and the ED50 (Mus musculus [6]) is reported as 46 mg/kg.
With `OC(CNCc1ccccc1)C(c1ccccc1)c1ccccc1` (stereo unspecified) the Activity (Mus musculus [9]) was “inactive”.
Compound `CN(C)CCCN1c2ccccc2CCc2ccccc21` [IMIPRAMINE] has a deltaT (Mus musculus [11]) of 6.8 °C, an ED50 [4] of 3.3 mg/kg and a Kb (Ileum) of 0.00126 µM. The ED50 (Mus musculus [6]) was 20 mg/kg.
Work on `CN(C)CC(O)C(CCc1ccccc1)c1ccccc1` (stereo unspecified) yielded a deltaT (Mus musculus [1]) of 7.4 °C.
In the case of `CN(C)CC(O)C(c1ccccc1)c1ccccc1Cl.Cl` (stereo unspecified), the ED50 [4] is reported as 24 mg/kg, the Kb (Ileum) is reported as 6.31 µM and the deltaT (Mus musculus [12]) is reported as 6.6 °C. It also gave an ED50 (Mus musculus [6]) of 29 mg/kg.
For `COC(c1ccccc1)(c1ccccc1)C(O)CN(C)C` (stereo unspecified), the deltaT (Mus musculus [1]) was 6.9 °C.
Compound `COc1ccc(C(c2ccccc2)C(O)CN(C)C)cc1` (stereo unspecified) has a deltaT (Mus musculus [3]) of 5.9 °C.
With `Cc1ccc(C(c2ccccc2)C(O)CN(C)C)cc1` (stereo unspecified) the Activity (Mus musculus [9]) was “inactive”.
With `CN(C)CC(O)C(c1ccccc1)c1cccc(Cl)c1.Cl` (stereo unspecified) the ED50 [4] was 33 mg/kg, the Kb (Ileum) was 15.8 µM and the IC50 [13] was 1.2 µM. The IC50 [14] was 9.8 µM, the IC50 [15] was 8.9 µM and the ED50 (Brain) was 30 mg/kg. For the same compound, the Activity (Rattus norvegicus) was “Non-toxic”, the Activity (Mus musculus [16]) was “Toxic” and the deltaT (Mus musculus [12]) was 5.3 °C. It also gave an ED50 (Mus musculus [6]) of 42 mg/kg.
`Br.CN(C)CC(O)C(c1ccccc1)c1ccccc1` (stereo unspecified) showed an ED50 [4] of 36 mg/kg, a Kb (Ileum) of 6.31 µM and a deltaT (Mus musculus [5]) of 5.3 °C. For the same compound, the ED50 (Mus musculus [6]) was 53 mg/kg.
In the case of `CN(C)CC(O)C(c1ccc(F)cc1)c1ccc(F)cc1` (stereo unspecified), the deltaT (Mus musculus [3]) is reported as 7.8 °C.
With `CCN(C)CC(O)C(c1ccccc1)c1ccccc1.Cl` (stereo unspecified) the ED50 [4] was 43 mg/kg, the Kb (Ileum) was 50.1 µM and the Activity (Mus musculus [5]) was “inactive”. The deltaT (Mus musculus [3]) was 10.2 °C and the ED50 (Mus musculus [6]) was 36 mg/kg.
In the case of `CN(C)CC(O)C(c1ccccc1)c1cccs1` (stereo unspecified), the deltaT (Mus musculus [17]) is reported as 8.4 °C.
In the case of `CN(C)CC(O)C(c1ccccc1)c1ccc(Cl)cc1.O=C(O)CCC(=O)O` (stereo unspecified), the ED50 [4] is reported as 71 mg/kg, the Kb (Ileum) is reported as 7.94 µM and the deltaT (Mus musculus [18]) is reported as 6.3 °C. For the same compound, the ED50 (Mus musculus [6]) was 40 mg/kg.
In the case of `CC(O)(CN)C(c1ccccc1)c1ccccc1` (stereo unspecified), the Activity (Mus musculus [9]) is reported as “inactive”.
Work on `CN(Cc1ccccc1)CC(O)C(c1ccccc1)c1ccc(F)cc1` (stereo unspecified) yielded a deltaT (Mus musculus [3]) of 7.3 °C.
For `CC(=O)OC(CN(C)C)C(c1ccccc1)c1ccccc1` (stereo unspecified), the Activity (Mus musculus [19]) was “inactive” and the deltaT (Mus musculus [5]) was 10.2 °C.
Work on `CN(C)CC(O)C(O)(c1ccccc1)c1ccc(F)cc1` (stereo unspecified) yielded a deltaT (Mus musculus [3]) of 7.5 °C.
`CN(C)CC(O)C(Cc1ccccc1)c1ccccc1` (stereo unspecified) showed a deltaT (Mus musculus [7]) of 8.6 °C.
Work on `CN(CCCO)CC(O)C(c1ccccc1)c1ccccc1` (stereo unspecified) yielded a deltaT (Mus musculus [7]) of 12.4 °C.
For `CN(Cc1ccccc1)CC(O)C(c1ccccc1)c1ccccc1` (stereo unspecified), the deltaT (Mus musculus [3]) was 6.1 °C.
With `CN1CCN(CC(O)C(c2ccccc2)c2ccccc2)CC1` (stereo unspecified) the deltaT (Mus musculus [7]) was 6.3 °C.
`CN(C)CC(OC(=O)c1ccccc1)C(c1ccccc1)c1cccc(Cl)c1` (stereo unspecified) gave a deltaT (Mus musculus [3]) of 5.2 °C.
For `OC(CN1CCCCC1)C(c1ccccc1)c1ccccc1` (stereo unspecified), the deltaT (Mus musculus [1]) was 9.9 °C.
